Results pooled from the literature.
Target: Phosphorylase b kinase gamma catalytic chain, liver/testis isoform (PHKG2, Homo sapiens, UniProt P15735)
Residues used in one study (P15735 1-406): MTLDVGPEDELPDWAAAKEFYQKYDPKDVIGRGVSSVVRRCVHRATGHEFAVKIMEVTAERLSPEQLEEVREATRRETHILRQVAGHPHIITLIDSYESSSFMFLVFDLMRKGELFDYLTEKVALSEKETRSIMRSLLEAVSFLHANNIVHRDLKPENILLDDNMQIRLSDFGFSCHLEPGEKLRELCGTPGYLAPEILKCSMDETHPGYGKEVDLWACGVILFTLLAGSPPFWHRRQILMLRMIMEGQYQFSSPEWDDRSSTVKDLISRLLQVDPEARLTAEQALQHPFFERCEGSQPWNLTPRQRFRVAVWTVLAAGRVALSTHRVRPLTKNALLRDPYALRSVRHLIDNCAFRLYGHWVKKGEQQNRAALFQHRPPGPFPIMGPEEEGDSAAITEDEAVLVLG

SMILES | effect on | action | technique | concentration | endpoint | value
O=C(NCc1ncc(C(F)(F)F)cc1Cl)c1ccc2c(c1)C1(CCS(=O)(=O)CC1)[C@H](C1CC1)N2S(=O)(=O)c1ccc(F)cc1 | cell-free assay | – | competition with immobilised ligand | 1 µM | remaining binding | 96%
CC(C)(C)c1cc(C=C(C#N)C#N)cc(Br)c1O | enzyme activity | inhibitor | – | 0.5 µM | remaining activity | 106%
Cn1cc(-c2cccc(N3CCc4c(sc5c4CC(C)(C)C5)C3=O)c2CO)cc(Nc2ccncn2)c1=O | enzyme activity | inhibitor | – | 1 µM | inhibition | -1%
COc1ncccc1-c1cnn2ccc(N3CCN(C(=O)OC(C)C)CC3)nc12 | binding | – | competition with immobilised ligand | 1 µM | remaining binding | 100%
O=c1[nH]c2ccccc2n1C1CCN(Cc2ccc(-c3[nH]c4cc5ncnc5cc4nc3-c3ccccc3)cc2)CC1 | cell-free assay | – | – | 0.5 µM | remaining signal | 104%
Cn1cncc1[C@@](O)(COc1ccc(C#N)cc1-c1ccc(OC(F)(F)F)cc1)c1ccc(C#N)cc1 | cell-free assay | – | competition with immobilised ligand | 1 µM | remaining binding | 92%
Cc1nn(C)cc1-c1nc2c(N3CCN(Cc4ccc(Cl)cc4)CC3)c(Cl)cnc2[nH]1 | binding | – | competition with immobilised ligand | 1 µM | remaining binding | 100%
Cn1cc(-c2cc(F)cc(N3CCn4c(cc5c4CCCC5)C3=O)c2CO)cc(Nc2ccc(N3CCN(C4COC4)CC3)cn2)c1=O | enzyme activity | inhibitor | – | 0.1 µM | inhibition | 8%
Nc1ncc(-c2nc(N3CCOCC3)nc(N3CCOCC3)n2)c(C(F)F)n1 | binding | – | competition with immobilised ligand | 10 µM | remaining binding | 67%
